Screening results as filed in PubChem.
PPC-1+TRAIL kill – compounds killing PPC-1 cancer cells with TRAIL present (potentiator screen, no TRAIL-free arm). AID 1443. hit rate 0.41% among 220,000. cell killing (% activity), % at 4 µM or 5 µM. PPC-1 cells + TRAIL, ATPLite viability luminescence;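 active means cell killing above 50% in the first pass at 4 µM, then a duplicate retest at 5 µM averaging 50% or more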;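 further: plate controls were cells with TRAIL plus DMSO for no effect and medium-only wells lacking cells for full effect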
FLuc inh counter – counter-screen for luciferase assay inhibitors: firefly luciferase inhibition. P08659. ATPLite firefly luciferase biochemical luminescence, 10 min. inhibition, % at 10 µM. hit rate 1.5% among 200,000. AID 1006;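 active means inhibition above about 50% when tested at 10 µM, limit read from the data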
Target sequence (P08659 whole entry, looked up): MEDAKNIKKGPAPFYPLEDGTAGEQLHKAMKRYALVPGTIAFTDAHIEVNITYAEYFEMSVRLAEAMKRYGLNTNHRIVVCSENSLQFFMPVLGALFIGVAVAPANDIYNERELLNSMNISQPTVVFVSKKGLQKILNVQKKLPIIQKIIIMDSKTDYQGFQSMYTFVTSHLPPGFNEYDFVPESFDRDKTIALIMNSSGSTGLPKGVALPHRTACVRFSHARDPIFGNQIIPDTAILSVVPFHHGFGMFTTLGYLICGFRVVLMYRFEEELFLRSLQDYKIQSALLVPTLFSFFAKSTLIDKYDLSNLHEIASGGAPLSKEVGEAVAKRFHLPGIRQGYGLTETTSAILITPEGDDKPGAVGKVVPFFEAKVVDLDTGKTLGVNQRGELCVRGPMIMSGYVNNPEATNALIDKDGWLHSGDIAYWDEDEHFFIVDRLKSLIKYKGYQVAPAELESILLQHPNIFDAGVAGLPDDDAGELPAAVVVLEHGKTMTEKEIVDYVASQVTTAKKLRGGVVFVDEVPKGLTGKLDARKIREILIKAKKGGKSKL
FLuc stim CS – affects firefly luciferase, flagging false hits in luciferase stimulation screens | P08659 | ATPlite luciferase biochemical, luminescence, 10 min; 0 = ATP-free wells, 1 = DMSO control | 200,000 tested, under 10 active | activation factor at 10 µM;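 active means luciferase activation factor, scaled between plate controls, of at least 2 with compound at 10 µM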
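test system = cell-free luciferase reagent | medium = PBS as buffer for the ATP substrate | dosing = test compounds dosed from 2 mM stocks in 100% DMSO | incubation = 10 min at ambient temperature | detection = luminescence measurement of luciferase light output | benchmarks = low control with PBS replacing ATP, high control enzyme plus ATP without compound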
C8 TRAIL sens – caspase-8 TRAIL sensitization; hit rate 1% among 360,000; NB7+C8 cells + TRAIL, ATPlite viability luminescence; inhibition (viability loss, TRAIL sensitization), % at 10 µM;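 active means compounds causing at least 50% loss of cell viability in the single-dose screen, relative to plate controls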
Numbers without * were called inactive; / = not tested or not shown. Sampled rows, rich in hits. Any-hit rate of the full collection: about 1.6%.

SMILES	PPC-1+TRAIL kill	FLuc inh counter	FLuc stim CS	C8 TRAIL sens
CCOC(=O)C[C@H]1c2ccc(C(F)(F)F)cc2S(=O)(=O)N1c1cccc(OC)c1	/	/	/	7.8
O=C(N/N=C/c1ccccn1)c1cc([N+](=O)[O-])cc([N+](=O)[O-])c1	-0.1	-2.1	1	-5.9
COc1ccc(C(=O)O/N=C(\N)c2ccccn2)c(OC)c1	45.0	/	/	62.2*
O=C(c1ccco1)N1CCN(C2CN(C3CCCCC3)S(=O)(=O)C2)CC1 (configuration not stated)	/	/	/	6.6
CN1C(=O)/C(=C\c2ccccc2F)Sc2ccc(C(=O)NC3CCN(Cc4ccccc4)CC3)cc21	/	/	/	21.7
O=C1OCCC1Sc1nnc(-c2ccc(O)cc2)o1 (configuration not stated)	20.8	14.3	0.9	2.7
O=C(O)Cc1ccc2sc(-c3ccccc3)nc2c1	9.1	43.4	0.6	25.0
Cc1ccc(CNc2ccc(N3CCOCC3)cc2)s1	14.6	72.9*	0.3	67.8*
Cc1ccc(NC(=O)COC(=O)CNC(=O)C2CCCCC2)cc1S(=O)(=O)N(C)C	/	/	/	-5.9
O=C(c1ccc(CSc2nc3ccncc3[nH]2)cc1)N1CCCCC1	35.6	67.8*	0.3	43.7
Cc1ccc(NC(=O)c2ccc3nc[nH]c3c2)nc1	/	/	/	31.4
CCOC(=O)CSc1nc2cc(C)ccc2cc1C#N	14.4	-5.5	1.1	52.6*
Cc1ccc(O)c(NC(=O)c2noc3c2CCCCC3)c1	44.6	65.3*	0.3	11.5
COc1ccc(CCNc2ccc(N3C(=O)CC(C)C3=O)cc2[N+](=O)[O-])cc1OC (configuration not stated)	4.5	-7.5	1.1	8.8
O=C(Nc1cccnc1)c1cc(-c2ccc(F)cc2)on1	-0.2	53.9*	0.5	-1.5
COc1ccc(OC)c(N/C(C)=C/C(=O)c2ccncc2)c1	/	/	/	-21.6
Cc1ccccc1NC(=S)NNC(=O)c1csc2c1CCC(C)C2 (configuration not stated)	39.4	60.1*	0.4	16.6
O=C(N/N=C/c1ccc(-c2cccc(C(F)(F)F)c2)o1)c1cccc(F)c1	-12.4	-3.0	1	72.9*
CC1CCN(CCCNC(=O)C2CC(=O)N(CCc3ccccc3)C2)CC1 (configuration not stated)	/	/	/	4.3
Cc1cc(C)n2nc(C(=O)Nc3ccc4c(c3)CCC4)nc2n1	29.2	52.4*	0.5	26.2
Cc1ccc(C(=O)O/N=C(\N)c2ccccn2)cc1C	/	/	/	81.4*
O=C(Nc1ccc(Cl)cc1)C1=Cc2cc(Cl)ccc2OC1	-2.0	-2.7	1	-7.6
O=c1c(O)c(-c2cccs2)oc2ccccc12	12.4	-5.1	1.1	-0.8
Cc1cc(NC(=O)C(C)Oc2ccccc2)no1 (configuration not stated)	/	/	/	9.3
COc1cc(Cl)c(C)cc1NC(=O)COC(=O)c1cc[n+]([O-])cc1	16.4	-2.5	1	6.8
SMILES	PPC-1+TRAIL kill	FLuc inh counter	FLuc stim CS	C8 TRAIL sens
N/C(=N\OC(=O)c1cccs1)c1cccc([N+](=O)[O-])c1	2.6	86.7*	0.1	2.0
Cc1nc(Nc2nc3ccccc3o2)nc2c1CCC2	25.2	66.1*	0.3	37.9
Cc1cc(N/N=C/c2ccccc2)nc(NCc2ccccc2)n1	30.7	76.1*	0.2	54.8*
Cc1ccc(CNC(=O)COc2ccc(S(=O)(=O)N3CCOCC3)cc2)cc1	/	/	/	-7.0
O=c1cc(C(Cl)(Cl)Cl)oc2c1ccc1ccccc12	17.2	-2.5	1	90.0*
CC(C)(C)c1ccc(C(=O)O/N=C(\N)c2ccccn2)cc1	/	/	/	97.5*
COc1ccc(OCCOc2ccc(/C=C3\C(=N)N4N=C(C)SC4=NC3=O)cc2)cc1	/	/	/	2.6
Cc1ccc(/C=C2/Sc3ccc(C(=O)NCCN4CCOCC4)cc3NC2=O)cc1	/	/	/	3.9
CCc1ccc(NC(=O)c2noc3c2CCCCC3)cc1	6.4	9.9	0.9	20.2
Nc1ccc(C(=O)Nc2ccccc2C(=O)O)cc1	23.4	53.8*	0.5	19.7
CCOc1ccc(N=Cc2c(O)cc(C)oc2=O)cc1	13.0	52.8*	0.5	-27.3
COCCNc1nc(-c2cc3ccccc3o2)cs1	12.8	62.3*	0.4	44.9
O=C1C(c2ccccc2)C2C=CC(C2)N1O (configuration not stated)	/	/	/	3.1
Cc1cc(C)c(S(=O)(=O)N2CCN(C(=O)C(C)Cn3cncn3)CC2)c(C)c1 (configuration not stated)	/	/	/	-11.0
CCOC(=O)c1ccc2c(c1)nc(-c1ccccn1)n2CC	/	/	/	56.4*
CC(=O)Oc1cccc(-c2nc3ccccc3c(=O)o2)c1	13.9	11.7	0.9	-5.2
O=C(Nc1ccc(-c2nnn(CC(=O)N3CCN(C(=O)c4ccco4)CC3)n2)cc1)c1ccccc1F	13.5	55.7*	0.4	/
C=CC[C@@H]1C=C[C@H](O/N=C/c2ccc(C(=O)N3[C@H](c4ccc(C)cc4)[C@@H](C)CC[C@H]3C(=O)OC)cc2)[C@@H](CO)O1	16.7	-8.4	1.1	/
C/C(=N/NC(=O)c1ccc(C(C)(C)C)cc1)c1ccccn1	/	/	/	28.0
CC(C)(C)c1ccc(C(=O)N/N=C/c2ccccn2)cc1	/	/	/	24.5
CCC(C)N(C(=O)COC(=O)c1ccc(N)c([N+](=O)[O-])c1)C1CCS(=O)(=O)C1 (configuration not stated)	/	/	/	-6.1
O=C(CC(O)c1ccccc1)Nc1ccccn1 (configuration not stated)	/	/	/	-8.7
Cc1ccc(-c2cc(C(=O)N/N=C/c3ccc([N+](=O)[O-])o3)c3ccccc3n2)o1	/	/	/	68.5*
O=C1C(F)=CC(COC(c2ccccc2)(c2ccccc2)c2ccccc2)OC1n1cc(F)c(=O)[nH]c1=O (configuration not stated)	/	/	/	89.0*
O=C(N/N=C/C(Cl)=C/c1ccccc1)c1ccco1	4.8	64.3*	0.4	31.3
SMILES	PPC-1+TRAIL kill	FLuc inh counter	FLuc stim CS	C8 TRAIL sens
CN(C)CCSc1nnc(-c2ccccc2)o1	-21.9	-8.2	1.1	2.1
CCOC(=O)C1(Cc2cccc(OC)c2)CCCN(C(=O)c2cc(C)oc2C)C1 (configuration not stated)	/	/	/	16.6
N#Cc1cccc(S(=O)(=O)NCCOc2ccccc2F)c1	/	/	/	-3.8
O=C(/C=C\c1ccccc1)Nc1nccs1	37.3	53.0*	0.5	31.2
CCOC(=O)c1sc(N(Cc2ccccc2)C(=O)COC(=O)c2ccccc2O)nc1C	15.7	-5.4	1.1	-0.9
COc1ccc(C(=O)C(C)Sc2nnc(C3CC3)n2C2CC2)cc1 (configuration not stated)	/	/	/	7.4
O=C(c1ccco1)N1CCN(Cc2nnc(-c3cccc(Cl)c3)o2)CC1	/	/	/	-2.3
CCOc1ccc(-n2nnnc2-c2nc3ccccc3s2)cc1	19.4	33.9	0.7	63.2*
Cc1ccccc1CN1CC2=C(CCN(Cc3ccccc3)C2=O)N2CCN=C12	/	/	/	2.6
O=C(N/N=C/C(Cl)=C\c1ccccc1)c1cnccn1	14.9	45.7	0.5	24.2
COc1ccc(NC(=O)/C(C#N)=C/c2ccc(-c3ccc(Cl)c(C(=O)O)c3)o2)cc1	/	/	/	60.2*
